Calls of active or inactive are those of the source. No cut-off for these calls is given here.
Columns and labels:
[1] = molecular target: T1, Histone-lysine N-methyltransferase SMYD3 (Homo sapiens) (UniProt Q9H7B4); test: Binding affinity to recombinant human SMYD3 expressed in Escherichia coli assessed as change in entropy at 0.3 mM by isothermal titration calorimetry
T1 sequence (whole entry): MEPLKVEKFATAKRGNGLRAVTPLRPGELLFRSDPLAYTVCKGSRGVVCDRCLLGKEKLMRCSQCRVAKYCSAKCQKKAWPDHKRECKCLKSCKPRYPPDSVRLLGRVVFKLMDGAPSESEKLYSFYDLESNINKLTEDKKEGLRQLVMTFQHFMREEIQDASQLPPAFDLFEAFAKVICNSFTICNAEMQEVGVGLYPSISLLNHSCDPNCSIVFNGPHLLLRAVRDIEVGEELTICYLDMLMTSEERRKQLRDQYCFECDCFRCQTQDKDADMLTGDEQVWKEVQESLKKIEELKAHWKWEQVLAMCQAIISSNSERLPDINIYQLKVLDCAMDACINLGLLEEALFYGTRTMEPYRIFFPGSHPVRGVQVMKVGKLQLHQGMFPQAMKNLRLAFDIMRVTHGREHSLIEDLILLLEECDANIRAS
Summary of the method: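 Syringe held compound at 0.3 mM in 20 mM HEPES pH 7.4, 150 mM NaCl, 0.005% Tween 20, 2.5% DMSO; eight 4 µL injections at 180 s intervals into SMYD3.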

[2] = molecular target: T1, Histone-lysine N-methyltransferase SMYD3 (Homo sapiens); test: Binding affinity to biotinylated SMYD3 (unknown origin) assessed as association rate constant (Kon) using S-adenosyl-l-methionine as substrate by surface plasmon resonance analysis
Summary of the method: (§1)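 Biotinylated SMYD3 (aa 1–428) captured (~4700 RU) on streptavidin chip, empty reference flow cell; 25 °C; running buffer 20 mM HEPES pH 7.4, 150 mM NaCl, 3 mM EDTA, 0.05% Tween-20, 2% DMSO, plus 50 µM SAM. Single-cycle kinetics, five concentrations 25–2000 nM, 60 s contact, 300 s dissociation, 30 µL/min; triplicate.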

[3] = molecular target: Mitogen-activated protein kinase 14 (Homo sapiens, UniProt Q16539); test: Inhibition of p38alpha (unknown origin) by competition binding assay
Mitogen-activated protein kinase 14, sequence (Q16539 whole entry): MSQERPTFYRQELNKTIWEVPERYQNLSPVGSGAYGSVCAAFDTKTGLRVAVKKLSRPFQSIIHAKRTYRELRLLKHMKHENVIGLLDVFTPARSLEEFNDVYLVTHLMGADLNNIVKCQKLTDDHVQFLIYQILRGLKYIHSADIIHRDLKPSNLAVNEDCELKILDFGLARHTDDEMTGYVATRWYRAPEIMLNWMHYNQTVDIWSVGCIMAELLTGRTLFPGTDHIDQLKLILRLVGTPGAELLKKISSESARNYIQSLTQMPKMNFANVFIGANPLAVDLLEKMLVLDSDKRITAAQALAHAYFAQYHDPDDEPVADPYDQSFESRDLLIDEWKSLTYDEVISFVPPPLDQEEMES

[4] = molecular target: Histone-lysine N-methyltransferase KMT5B (Homo sapiens) (UniProt Q4FZB7); test: Inhibition of SUV420H1 (unknown origin)
Histone-lysine N-methyltransferase KMT5B (Homo sapiens), sequence (Q4FZB7 whole entry, looked up): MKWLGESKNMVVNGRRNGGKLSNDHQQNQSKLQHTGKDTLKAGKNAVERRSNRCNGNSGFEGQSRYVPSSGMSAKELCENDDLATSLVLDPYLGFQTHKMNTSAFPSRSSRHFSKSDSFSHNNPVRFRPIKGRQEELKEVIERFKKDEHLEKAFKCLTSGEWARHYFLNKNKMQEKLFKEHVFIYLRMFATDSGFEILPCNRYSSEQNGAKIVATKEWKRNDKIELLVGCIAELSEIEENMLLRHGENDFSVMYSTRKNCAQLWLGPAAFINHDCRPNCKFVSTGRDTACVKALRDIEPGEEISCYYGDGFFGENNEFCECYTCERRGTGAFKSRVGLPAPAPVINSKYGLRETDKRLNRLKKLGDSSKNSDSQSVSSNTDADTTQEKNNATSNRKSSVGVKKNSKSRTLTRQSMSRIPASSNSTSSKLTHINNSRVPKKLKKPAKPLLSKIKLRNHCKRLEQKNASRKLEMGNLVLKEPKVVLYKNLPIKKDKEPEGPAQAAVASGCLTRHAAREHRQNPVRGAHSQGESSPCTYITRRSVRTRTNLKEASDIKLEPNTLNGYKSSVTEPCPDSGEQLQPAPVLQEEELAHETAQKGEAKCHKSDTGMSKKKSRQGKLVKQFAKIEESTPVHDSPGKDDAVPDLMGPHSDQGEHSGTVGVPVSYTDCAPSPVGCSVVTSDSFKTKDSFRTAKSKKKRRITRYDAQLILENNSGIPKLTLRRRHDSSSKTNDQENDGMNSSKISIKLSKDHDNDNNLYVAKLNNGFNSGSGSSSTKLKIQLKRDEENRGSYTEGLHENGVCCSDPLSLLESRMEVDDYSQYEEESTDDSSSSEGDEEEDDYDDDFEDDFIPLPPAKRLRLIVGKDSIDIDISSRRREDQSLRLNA

[5] = molecular target: Histone-lysine N-methyltransferase EHMT2 (Homo sapiens) (UniProt Q96KQ7); test: Inhibition of G9a (unknown origin)
[6] = molecular target: Histone-lysine N-methyltransferase 2A (Homo sapiens) (UniProt Q03164); test: Inhibition of MLL1 (unknown origin)
[7] = molecular target: MAP kinase-interacting serine/threonine-protein kinase 1 (Homo sapiens, UniProt Q9BUB5); test: Inhibition of MKNK1 (unknown origin) in presence of ATP
[8] = molecular target: T1, Histone-lysine N-methyltransferase SMYD3 (Homo sapiens); conditions: dose 120.0 µM
SUD4 = test: Antiproliferative activity against human SU-DHL-4 cells assessed as inhibition of cell viability measured for 3 to 5 days by alamar blue staining based assay; assay type: functional
[9] = molecular target: Phosphatidylinositol 5-phosphate 4-kinase type-2 alpha (Homo sapiens, UniProt P48426); test: Inhibition of human PIP4K2A
[10] = molecular target: Casein kinase I isoform alpha (Homo sapiens, UniProt P48729); test: Inhibition of CSNK1A1 (unknown origin)
[11] = molecular target: DNMT3B-DNMT3L complex (Homo sapiens) (UniProt Q9UBC3+Q9UJW3); test: Inhibition of DNMT3B/DNMT3L (unknown origin); assay type: protein-complex assay
[12] = molecular target: Histone-lysine N-methyltransferase 2C (Homo sapiens) (UniProt Q8NEZ4); test: Inhibition of MLL3 (unknown origin)
[13] = system: Histone-lysine N-methyltransferase SMYD3 (Homo sapiens), Q9H7B4 [UNDEFINED MUTATION]; test: Inhibition of SMYD3 catalytic inactive mutant co-expressed with HA-tagged MAP3K2 transfected in human HeLa cells assessed as reduction of MAP3K2-K260me3 level at 1.1 uM incubated for 20 hrs by Western blotting analysis relative to control; assay type: cell-based
Summary of the method: (§2)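 After 4 h, compound or DMSO for 20 h. Lysates immunoblotted for MAP3K2-K260me3 (in-house antibody), HA, SMYD3 and MAP3K2 with infrared secondaries. K260me3 signal normalized to HA; three technical replicates, mean ± SEM, nonlinear fit.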

[14] = molecular target: Protein arginine N-methyltransferase 9 (Homo sapiens) (UniProt Q6P2P2); test: Inhibition of PRMT9 (unknown origin)
[15] = molecular target: Histone-lysine N-methyltransferase SUV39H1 (Homo sapiens) (UniProt O43463); test: Inhibition of SUV39H1 (unknown origin)
Histone-lysine N-methyltransferase SUV39H1 (Homo sapiens), sequence (O43463 whole entry): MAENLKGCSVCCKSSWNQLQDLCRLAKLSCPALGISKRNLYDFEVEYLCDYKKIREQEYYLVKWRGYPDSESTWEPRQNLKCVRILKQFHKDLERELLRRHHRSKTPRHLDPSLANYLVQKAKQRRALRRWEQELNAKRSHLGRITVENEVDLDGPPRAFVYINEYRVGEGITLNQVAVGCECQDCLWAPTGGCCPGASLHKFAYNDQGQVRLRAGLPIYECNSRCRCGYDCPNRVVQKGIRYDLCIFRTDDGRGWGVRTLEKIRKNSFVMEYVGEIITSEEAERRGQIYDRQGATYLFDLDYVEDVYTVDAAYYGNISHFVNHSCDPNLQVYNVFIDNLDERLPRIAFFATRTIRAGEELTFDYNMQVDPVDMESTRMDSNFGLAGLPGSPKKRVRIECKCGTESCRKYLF

[16] = molecular target: Protein arginine N-methyltransferase 3 (Homo sapiens) (UniProt O60678); test: Inhibition of PRMT3 (unknown origin)
[17] = molecular target: MAP kinase-interacting serine/threonine-protein kinase 2 (Homo sapiens, UniProt Q9HBH9); test: Inhibition of MKNK2 (unknown origin) in presence of ATP
MAP kinase-interacting serine/threonine-protein kinase 2, sequence (Q9HBH9 whole entry): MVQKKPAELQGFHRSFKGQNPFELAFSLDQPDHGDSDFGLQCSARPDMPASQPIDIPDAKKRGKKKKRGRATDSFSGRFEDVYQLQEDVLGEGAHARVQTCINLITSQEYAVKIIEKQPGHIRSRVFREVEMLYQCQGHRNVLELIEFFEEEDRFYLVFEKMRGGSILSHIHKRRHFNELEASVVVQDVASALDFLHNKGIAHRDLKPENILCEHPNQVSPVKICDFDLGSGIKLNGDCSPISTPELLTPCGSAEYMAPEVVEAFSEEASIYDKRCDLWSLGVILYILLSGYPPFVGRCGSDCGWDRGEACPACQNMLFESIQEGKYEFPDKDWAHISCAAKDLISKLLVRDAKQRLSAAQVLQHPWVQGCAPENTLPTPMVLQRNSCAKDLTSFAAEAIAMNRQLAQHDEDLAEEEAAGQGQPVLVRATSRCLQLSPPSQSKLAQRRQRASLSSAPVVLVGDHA

[18] = molecular target: Interleukin-1 receptor-associated kinase 4 (Homo sapiens, UniProt Q9NWZ3); test: Inhibition of IRAK4 (unknown origin) in BGG-buffer in presence of ATP
Interleukin-1 receptor-associated kinase 4, sequence (Q9NWZ3 whole entry): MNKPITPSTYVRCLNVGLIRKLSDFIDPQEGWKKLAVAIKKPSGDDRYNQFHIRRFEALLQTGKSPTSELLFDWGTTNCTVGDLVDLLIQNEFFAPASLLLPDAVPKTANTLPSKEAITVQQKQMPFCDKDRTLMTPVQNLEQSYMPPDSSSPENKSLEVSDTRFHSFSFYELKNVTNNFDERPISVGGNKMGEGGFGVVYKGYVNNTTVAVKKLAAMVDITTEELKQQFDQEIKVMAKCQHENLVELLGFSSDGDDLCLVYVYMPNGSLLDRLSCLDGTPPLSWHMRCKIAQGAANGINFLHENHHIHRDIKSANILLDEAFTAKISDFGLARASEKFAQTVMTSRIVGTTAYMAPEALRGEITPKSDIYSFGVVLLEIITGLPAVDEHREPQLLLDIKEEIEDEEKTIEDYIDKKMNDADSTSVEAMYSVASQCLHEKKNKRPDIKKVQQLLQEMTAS

[19] = molecular target: Histone-lysine N-methyltransferase SMYD3 (Homo sapiens, UniProt Q9H7B4); test: (§3) Inhibition of SMYD3 catalytic inactive mutant co-expressed with HA-tagged MAP3K2 transfected in human HeLa cells assessed as reduction of MAP3K2-K260me3 level incubated for 20 hrs by Western blotting analysis; assay type: cell-based; summary of the method: as §2
[20] = system: Histone-lysine N-methyltransferase SMYD3 (Homo sapiens), Q9H7B4 [UNDEFINED MUTATION]; test: as §3; assay type: cell-based; summary of the method: as §2
[21] = molecular target: T1, Histone-lysine N-methyltransferase SMYD3 (Homo sapiens); test: Binding affinity to biotinylated SMYD3 (unknown origin) assessed as dissociation rate constant (Koff) using S-adenosyl-l-methionine as substrate by surface plasmon resonance analysis; summary of the method: as §1
[22] = molecular target: Cyclin-dependent kinase 13 (Homo sapiens, UniProt Q14004); test: Inhibition of CDK13 (unknown origin) by using c-myc peptide as substrate in presence of ATP
Cyclin-dependent kinase 13, sequence (Q14004 whole entry): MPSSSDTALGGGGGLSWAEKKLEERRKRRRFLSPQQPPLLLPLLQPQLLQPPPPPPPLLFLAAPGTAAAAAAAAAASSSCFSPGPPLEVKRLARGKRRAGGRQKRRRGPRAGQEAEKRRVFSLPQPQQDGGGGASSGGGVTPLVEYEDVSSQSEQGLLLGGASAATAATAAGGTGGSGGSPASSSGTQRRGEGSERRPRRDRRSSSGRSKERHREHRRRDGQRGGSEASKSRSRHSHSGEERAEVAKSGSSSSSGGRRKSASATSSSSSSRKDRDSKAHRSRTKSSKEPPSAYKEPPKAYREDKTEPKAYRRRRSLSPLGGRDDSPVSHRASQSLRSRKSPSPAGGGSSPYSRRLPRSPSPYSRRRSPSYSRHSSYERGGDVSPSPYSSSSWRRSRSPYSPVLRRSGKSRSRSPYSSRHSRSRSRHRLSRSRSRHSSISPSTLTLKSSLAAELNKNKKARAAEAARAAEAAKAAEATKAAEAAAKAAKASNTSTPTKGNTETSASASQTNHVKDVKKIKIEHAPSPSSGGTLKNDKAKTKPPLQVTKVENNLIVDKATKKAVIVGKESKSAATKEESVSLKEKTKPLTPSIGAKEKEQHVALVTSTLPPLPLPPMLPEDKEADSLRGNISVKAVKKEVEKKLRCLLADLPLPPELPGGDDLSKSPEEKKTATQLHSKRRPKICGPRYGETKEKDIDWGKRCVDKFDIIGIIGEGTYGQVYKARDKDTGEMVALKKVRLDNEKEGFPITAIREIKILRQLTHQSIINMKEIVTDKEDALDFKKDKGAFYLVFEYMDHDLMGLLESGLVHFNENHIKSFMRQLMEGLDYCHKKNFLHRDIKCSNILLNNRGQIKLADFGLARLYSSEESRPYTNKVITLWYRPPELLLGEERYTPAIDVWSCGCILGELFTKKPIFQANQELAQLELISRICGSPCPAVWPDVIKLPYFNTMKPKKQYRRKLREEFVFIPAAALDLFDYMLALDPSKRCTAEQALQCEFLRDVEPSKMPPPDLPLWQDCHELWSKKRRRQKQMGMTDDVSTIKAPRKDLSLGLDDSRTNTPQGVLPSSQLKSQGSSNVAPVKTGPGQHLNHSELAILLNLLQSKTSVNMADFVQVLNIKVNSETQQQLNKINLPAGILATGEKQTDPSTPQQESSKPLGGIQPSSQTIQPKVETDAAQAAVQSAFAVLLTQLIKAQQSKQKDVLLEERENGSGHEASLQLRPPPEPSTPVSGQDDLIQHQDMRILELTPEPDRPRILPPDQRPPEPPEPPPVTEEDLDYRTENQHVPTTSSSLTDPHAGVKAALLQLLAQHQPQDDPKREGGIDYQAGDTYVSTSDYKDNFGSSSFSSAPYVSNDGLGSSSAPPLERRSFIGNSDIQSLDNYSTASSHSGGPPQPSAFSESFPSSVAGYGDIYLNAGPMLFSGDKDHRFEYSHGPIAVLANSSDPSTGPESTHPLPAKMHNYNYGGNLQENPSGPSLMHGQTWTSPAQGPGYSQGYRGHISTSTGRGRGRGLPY

[23] = molecular target: Mitogen-activated protein kinase kinase kinase kinase 1 (Homo sapiens, UniProt Q92918); test: Inhibition of MAP4K1 (unknown origin) by competition binding assay
Mitogen-activated protein kinase kinase kinase kinase 1, sequence (Q92918 whole entry): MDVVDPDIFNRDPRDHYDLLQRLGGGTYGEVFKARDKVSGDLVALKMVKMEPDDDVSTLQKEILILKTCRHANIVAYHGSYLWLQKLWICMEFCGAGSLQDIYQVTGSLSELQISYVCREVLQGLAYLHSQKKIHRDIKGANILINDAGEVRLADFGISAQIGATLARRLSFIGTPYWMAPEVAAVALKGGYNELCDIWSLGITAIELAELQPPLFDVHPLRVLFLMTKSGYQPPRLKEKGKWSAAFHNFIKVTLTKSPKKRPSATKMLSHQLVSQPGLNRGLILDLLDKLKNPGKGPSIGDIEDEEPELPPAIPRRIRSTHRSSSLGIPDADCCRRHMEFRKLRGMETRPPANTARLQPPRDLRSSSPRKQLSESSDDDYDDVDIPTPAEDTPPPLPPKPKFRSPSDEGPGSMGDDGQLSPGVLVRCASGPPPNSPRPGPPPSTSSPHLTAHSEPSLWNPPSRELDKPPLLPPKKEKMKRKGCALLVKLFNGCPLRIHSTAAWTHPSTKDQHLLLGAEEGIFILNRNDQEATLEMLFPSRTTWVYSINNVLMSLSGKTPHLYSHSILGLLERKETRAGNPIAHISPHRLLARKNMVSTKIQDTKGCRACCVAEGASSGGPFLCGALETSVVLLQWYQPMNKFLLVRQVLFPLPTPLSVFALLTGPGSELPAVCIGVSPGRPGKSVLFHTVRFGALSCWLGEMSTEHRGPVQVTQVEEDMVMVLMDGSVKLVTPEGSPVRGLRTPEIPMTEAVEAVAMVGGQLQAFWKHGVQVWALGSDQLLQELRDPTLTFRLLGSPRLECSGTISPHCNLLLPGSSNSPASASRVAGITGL

[24] = molecular target: Histone-lysine N-methyltransferase NSD2 (Homo sapiens) (UniProt O96028); test: Inhibition of NSD2 (unknown origin)
[25] = molecular target: T1, Histone-lysine N-methyltransferase SMYD3 (Homo sapiens); test: Binding affinity to recombinant human SMYD3 expressed in Escherichia coli assessed as fold change at varying MAP3K2 substrate concentration of upto 150 uM with 10 fold Km concentration by scintillation proximity assay
Summary of the method: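 SPA, 10 nM SMYD3 methylating biotinylated MAP3K2 249–273 peptide with 3H-SAM in 20 mM Tris pH 9, 2.5 mM DTT, 0.01% Triton X-100; 40 min, 23 °C, GuHCl quench.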

[26] = molecular target: T2, Histone-lysine N-methyltransferase SMYD3 (Homo sapiens, UniProt Q9H7B4); test: Binding affinity to biotinylated SMYD3 (unknown origin) assessed as dissociation constant using S-adenosyl-l-methionine as substrate by surface plasmon resonance analysis; summary of the method: as §1
T2 sequence (Q9H7B4 whole entry): T1 sequence (whole entry)

[27] = molecular target: Vascular endothelial growth factor receptor 2 (Homo sapiens, UniProt P35968); test: Inhibition of KDR (unknown origin) by HTRF assay

What does the source list for `C[C@H]1CC(=O)Nc2cc(C(=O)NCCC3CC3)ccc2N1C(=O)N1CC2CC2C1` (some centres undefined)?
-TdeltaS [1]: -5 kcal/mol; deltaS [1]: 17 cal/mol.K; Ka [2]: 3.1 10^5/M/s; IC50 [3]: > 20 µM; inhibition [4]: inactive; inhibition [5]: inactive; inhibition [6]: inactive; IC50 [7]: > 20 µM; deltaTm [8]: 8.34 K; IC50 (SUD4): > 10 µM; IC50 [9]: > 20 µM; IC50 [10]: > 20 µM; inhibition [11]: inactive; inhibition [12]: inactive; inhibition [13]: 86%; inhibition [14]: inactive; inhibition [15]: inactive; inhibition [16]: inactive; IC50 [17]: > 20 µM; IC50 [18]: > 20 µM; IC50 [19]: 183 nM; inhibition [20]: Dose-Dependent Effect; Kdiss [21]: 3 10^-2/s; IC50 [22]: > 20 µM; IC50 [23]: > 20 µM; inhibition [24]: inactive; fold change (FC) [25]: 4; Kd [26]: 97 nM; IC50 [27]: > 20 µM
